From publication PMC12217349 (Scientific Reports, 2025)

Columns and labels:
[1] = system: bone marrow collagen fibrosis; settings: myelofibrosis patients treated for 9 months; cited from earlier work
[2] = system: myocardial infarction (MI) mouse model; experiment: Myocardial infarction; assay type: in vivo, Male C57BL/6J mice; settings: MI mice; daily oral gavage 28 days; SNT-5382 14 mg/kg, losartan 15 mg/kg
Procedure, shortened: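 Male C57BL/6J mice, 10–11 weeks, were anaesthetised with ketamine 100 mg/kg and xylazine 10 mg/kg under ventilation. The left coronary artery was permanently ligated; shams had no occlusion. Mice with fractional shortening of 10–40% at 24 h were included. Daily oral gavage for 4 weeks: test compound 14 mg/kg (free base), losartan 15 mg/kg or water vehicle; blinded.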

LOXL2 = settings: cited from earlier work

## NCc1cc(Oc2cccc(C(=O)N3C[C@@H](O)[C@H](F)C3)c2)nc(C(F)(F)F)c1 [GB2064]
[1]
  patients with reduced bone marrow collagen fibrosis grade: 60%

## CCCCc1nc(Cl)c(CO)n1Cc1ccc(-c2ccccc2-c2nn[nH]n2)cc1 [losartan, Losartan]
[2]
  hypertrophy: left ventricular end-systolic diameter (LVESD): no significant effect

B1: simtuzumab: an allosteric LOXL2 selective antibody (antibody, chains of the INN, looked up, V domains shown)
VH: QVQLVQSGAEVKKPGASVKVSCKASGYAFTYYLIEWVRQAPGQGLEWIGVINPGSGGTNYNEKFKGRATITADKSTSTAYMELSSLRSEDTAVYFCARNWMNFDYWGQGTTVTVSS
VL: DIVMTQTPLSLSVTPGQPASISCRSSKSLLHSNGNTYLYWFLQKPGQSPQFLIYRMSNLASGVPDRFSGSGSGTDFTLKISRVEAEDVGVYYCMQHLEYPYTFGGGTKVEIK
LOXL2
  inhibition of LOXL2 enzymatic activity: did not inhibit the enzymatic activity of LOXL2
